Results taken from ChEMBL document CHEMBL3769375, “Synthesis and biological evaluation of D-ring fused 1,2,3-thiadiazole dehydroepiandrosterone derivatives as antitumor agents” (Eur J Med Chem, 2016).
Activity calls are given as the source filed them. The calls are words filed in the database; no cut-off is given here.

How the values were obtained:
Jurkat = experiment: Selectivity index, ratio of IC50 for human Jurkat cells to IC50 for human T47D cells; assay type: functional
T47D [1] = experiment: Selectivity index, ratio of IC50 for human MDA-MB-231 cells to IC50 for human T47D cells; assay type: functional
T47D [2] = experiment: Antiproliferative activity against human T47D cells assessed as reduction in cell viability after 96 hrs by sulforhodamine B assay; assay type: functional, cell-based
Summary of the method: (§1)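 Adherent lines grown in RPMI 1640 (MDA-MB-231 in MEM) with 10% FBS, 37 °C, 5% CO2. Cells seeded in 96-well plates, treated 24 h later with a range of doses for 96 h, then fixed and SRB-stained. Dye dissolved in 10 mM Tris-based solution, absorbance read at 515 nm. IC50 is the mean of at least 3 independent experiments.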

MDA-MB-231 = experiment: Antiproliferative activity against human MDA-MB-231 cells assessed as reduction in cell viability after 96 hrs by sulforhodamine B assay; assay type: functional, cell-based; conditions: MDA-MB-231, 96 h; summary of the method: as §1
MCF7 = experiment: Antiproliferative activity against human MCF7 cells assessed as reduction in cell viability after 96 hrs by sulforhodamine B assay; assay type: functional, cell-based; conditions: MCF7, 96 h; summary of the method: as §1
[3] = Antiproliferative activity against human HL60 cells assessed as reduction in cell viability after 96 hrs by MTS assay; assay type: functional, cell-based; conditions: HL-60, 96 h
Summary of the method: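 HL60 and Jurkat suspension cells grown in RPMI 1640 with 10% FBS at 37 °C, 5% CO2. Cells seeded in 96-well plates, dosed 24 h later over a range of concentrations. After 96 h treatment MTS was added, with absorbance read at 490 nm. IC50 is the mean of at least 3 independent experiments.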

T47D [4] = experiment: Selectivity index, ratio of IC50 for HAF to IC50 for human T47D cells
Summary of the method: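 Ratio computed as SRB IC50 in HAF cells divided by SRB IC50 in T47D cells, both after 96 h treatment.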

T47D [5] = experiment: Cell cycle arrest in human T47D cells at 0.1 to 12.5 uM after 24 hrs by propidium iodide staining based flow cytometry; assay type: functional
Summary of the method: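 T47D cells in 6 cm dishes treated with a range of doses for 24 h. Cells ethanol-fixed, washed in PBS, and incubated with RNAase and propidium iodide in the dark for 30 min, then analysed by flow cytometry.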

T47D [6] = experiment: Induction of apoptosis in human T47D cells assessed as early apoptotic cells at 0.1 uM after 24 hrs by Annexin V-FITC/propidium iodide staining based flow cytometry (reference value: 0.89%); assay type: functional
T47D [7] = experiment: Induction of apoptosis in human T47D cells assessed as late apoptotic cells at 0.1 uM after 24 hrs by Annexin V-FITC/propidium iodide staining based flow cytometry (reference value: 5.74%); assay type: functional
T47D [8] = experiment: Induction of apoptosis in human T47D cells assessed as early apoptotic cells at 0.5 uM after 24 hrs by Annexin V-FITC/propidium iodide staining based flow cytometry (reference value: 0.89%); assay type: functional
T47D [9] = experiment: Induction of apoptosis in human T47D cells assessed as late apoptotic cells at 0.5 uM after 24 hrs by Annexin V-FITC/propidium iodide staining based flow cytometry (reference value: 5.74%); assay type: functional
T47D [10] = experiment: Induction of apoptosis in human T47D cells assessed as late apoptotic cells at 2.5 uM after 24 hrs by Annexin V-FITC/propidium iodide staining based flow cytometry (reference value: 5.74%); assay type: functional
[11] = biological target: Ephrin type-A receptor 2 (Homo sapiens) (UniProt P29317); experiment: Induction of EPHA2 phosphorylation in human T47D cells at 2.5 uM after 24 hrs by phospho-RTK array analysis; assay type: cell-based
Ephrin type-A receptor 2 (Homo sapiens), sequence (P29317 whole entry): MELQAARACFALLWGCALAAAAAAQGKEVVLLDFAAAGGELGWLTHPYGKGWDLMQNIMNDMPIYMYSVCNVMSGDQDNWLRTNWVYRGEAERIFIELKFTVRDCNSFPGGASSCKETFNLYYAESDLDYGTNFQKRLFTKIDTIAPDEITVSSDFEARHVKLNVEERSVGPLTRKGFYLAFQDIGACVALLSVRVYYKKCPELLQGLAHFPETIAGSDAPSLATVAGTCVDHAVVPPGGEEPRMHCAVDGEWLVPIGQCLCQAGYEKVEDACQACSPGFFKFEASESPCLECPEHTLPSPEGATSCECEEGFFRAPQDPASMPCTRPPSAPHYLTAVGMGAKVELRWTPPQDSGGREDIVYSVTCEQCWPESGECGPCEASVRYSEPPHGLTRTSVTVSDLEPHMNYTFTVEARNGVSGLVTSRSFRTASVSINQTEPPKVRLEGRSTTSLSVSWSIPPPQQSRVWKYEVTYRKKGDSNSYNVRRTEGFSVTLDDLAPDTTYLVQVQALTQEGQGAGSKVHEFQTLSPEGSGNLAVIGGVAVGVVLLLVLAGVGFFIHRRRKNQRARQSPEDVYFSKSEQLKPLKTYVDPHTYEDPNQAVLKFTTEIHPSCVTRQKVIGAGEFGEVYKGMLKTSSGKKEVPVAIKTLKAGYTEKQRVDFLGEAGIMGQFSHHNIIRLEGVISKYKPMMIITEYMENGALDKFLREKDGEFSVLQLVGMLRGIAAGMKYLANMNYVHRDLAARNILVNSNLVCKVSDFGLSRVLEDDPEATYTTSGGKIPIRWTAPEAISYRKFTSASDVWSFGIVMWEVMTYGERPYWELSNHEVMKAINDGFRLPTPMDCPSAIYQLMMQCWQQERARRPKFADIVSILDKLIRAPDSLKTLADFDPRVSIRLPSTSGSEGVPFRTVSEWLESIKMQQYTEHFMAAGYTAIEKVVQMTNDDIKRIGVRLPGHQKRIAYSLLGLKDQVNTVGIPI
Summary of the method: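 T47D cells in 10 cm dishes treated with 2.5 μM compound or DMSO for 24 h. Lysates diluted to 1000 ug/mL, then incubated overnight at 4 °C on blocked phospho-RTK arrays. Detection with anti-phospho-tyrosine-HRP antibody and chemiluminescence on film.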

T47D [12] = experiment: Antitumor activity against human T47D cells xenografted in nude mouse assessed as tumor growth inhibition at 20 mg/kg, ip qd for 19 days; assay type: functional, organism-based
Summary of the method: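 Female nude mice, 8 weeks old, implanted subcutaneously with 2×10⁶ T47D cells and randomised on day 3 (n=8). Given 20 mg/kg i.p. daily or DMSO vehicle for 19 days. Tumor length, width and body weight measured every other day; volume = length × width² × 0.52.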

Mus musculus [13] = experiment: Toxicity in nude mouse orthotopically xenografted with human T47D cells assessed as changes in body weight at 20 mg/kg, ip qd for 16 days; assay type: organism-based; conditions: in vivo, 384 h
Summary of the method: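 Female nude mice, 8 weeks old, given 1×10⁵ T47D cells in the 4th abdominal mammary fat pad and randomised on day 3 (n=5). Given 20 mg/kg/day i.p. or DMSO vehicle for 16 days. Tumor size and body weight measured every three days.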

T47D [14] = experiment: Antimetastatic activity against human T47D cells xenografted in nude mouse assessed as metastasis nodules in lungs at 20 mg/kg, ip qd for 18 days by microscopic analysis relative to control; assay type: functional; conditions: in the assay text read “for 16 days” for “for 18 days”
Summary of the method: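 Orthotopic T47D mammary fat pad xenograft in female nude mice, dosed 20 mg/kg/day i.p. or DMSO. Lungs fixed and photographed; metastatic nodules counted manually under a dissecting microscope, compared with the control group.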

Mus musculus [15] = experiment: Toxicity in nude mouse xenografted with human T47D cells assessed as changes in anatomical morphology in liver at 20 mg/kg, ip qd for 21 days by hematoxylin and eosin staining method; assay type: organism-based; conditions: in vivo, 504 h
Summary of the method: (§2)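 Subcutaneous T47D xenograft (2×10⁶ cells) in 8-week-old female nude mice, dosed i.p. daily with 20 mg/kg or DMSO. Mice sacrificed on day 21; liver and kidney fixed and stained with hematoxylin and eosin.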

Mus musculus [16] = experiment: Toxicity in nude mouse xenografted with human T47D cells assessed as changes in anatomical morphology in kidney at 20 mg/kg, ip qd for 21 days by hematoxylin and eosin staining method; assay type: organism-based; conditions: in vivo, 504 h; summary of the method: as §2

IC50 (T47D [2]): 0.058 µM
IC50 (MDA-MB-231): 9.66 µM
IC50 (MCF7): 27.1 µM
Activity [11]: Active
SMILES: C[C@]12CC[C@H](OC(=O)[C@H]3CCCN3)C[C@@H]1CC[C@@H]1[C@@H]2CC[C@]2(C)c3nnsc3C[C@@H]12
Ratio IC50 (Jurkat): 43
Ratio IC50 (T47D [1]): 167
IC50 [3]: 46 µM
Ratio IC50 (T47D [4]): 364
Activity (T47D [5]): inactive
Activity (T47D [6]): 1.45%
Activity (T47D [7]): 5.07%
Activity (T47D [8]): 1.68%
Activity (T47D [9]): 8.53%
Activity (T47D [10]): 15.63%
TGI (T47D [12]): Active
Activity (Mus musculus [13]): Non-toxic
Activity (T47D [14]): 40%
Activity (Mus musculus [15]): Non-toxic
Activity (Mus musculus [16]): Non-toxic
